Measurements taken from paper PMC4517987 (Bioorganic & medicinal chemistry, 2015).
Where a name gives a salt, the structure may show the parent alone.

What was measured:
Plasmodium yoelii = conditions: murine model of Plasmodium yoelii; ref unpublished observations; cited from earlier work
[1] = test system: late (>90% stage IV/V) gametocytes of P. falciparum (NF54-Mal8p1.16-GFP-Luc); experiment: Gametocytocidal luciferase reporter assay, late gametocytes; format: cell-based, Plasmodium falciparum; conditions: 5 µM, 48 h, inhibition of luciferase readout
In short: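 Gametocytes induced from synchronized asexual cultures in the NF54-Mal8p1.16-GFP-Luc line: glucose-free medium under hypoxia, with daily changes, and 50 mM N-acetyl glucosamine on days 1–4 to remove asexual forms. Assays set up on day 10 in triplicate at 2% gametocytemia and 2% hematocrit, 48 h, 37 °C, hypoxic. Luciferin added to lysates at room temperature and luminescence read with 10 s integration; % inhibition derived.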

HepG2 cells [2] = experiment: Cytotoxicity against HepG2 cells, lactate dehydrogenase; format: cell-based, human; conditions: GI50 mammalian cell (HepG2)/IC50 P. falciparum (3D7)
β-hematin formation = experiment: NP-40 mediated β-hematin formation assay; format: biochemical
[3] = test system: intraerythrocytic P. falciparum parasites; experiment: Flow cytometric analysis of nuclear content and parasitemia; format: cell-based, Plasmodium falciparum; conditions: 1 × IC90, continuous treatment for 96 h
In short: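 Intraerythrocytic parasites (2% parasitemia, 2% hematocrit) treated in duplicate, with untreated (DMSO) controls. Samples taken at 24, 48, 72 and 96 h. Nuclear content (1 N rings/early trophozoites, 2 N trophozoites, >2 N schizonts) and parasitemia measured from SYBR Green I fluorescence by flow cytometry in the FITC channel (488 nm excitation; 502 nm long-pass and 530 nm band-pass emission).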

HepG2 cells [4] = conditions: HepG2 vs P. falciparum; cited from earlier work
[5] = test system: intraerythrocytic P. falciparum 3D7; conditions: cited from earlier work

Compound: C(CCCNCCCNCC1CCCCCC1)CCCNCCCNCC1CCCCCC1 [Compound 5]
- Reduction of parasitemia and extension of life span (Plasmodium yoelii): as effective as pyrimethamine at reducing parasitemia and extending life span

Compound: S=C(NCCCNCCCCCNCCCNC(=S)NC(c1ccccc1)c1ccccc1)NC(c1ccccc1)c1ccccc1 [Compound 9, 1,13-Bis-{3-[1-(1’,1’-diphenylmethyl)thiourea]}-4,10-diazatridecane dihydrochloride]
- Gametocytocidal activity, late-stage gametocytes [1]: fully inhibitory

Compound: S=C(NCCCNCCCCCNCCCNC(=S)NCC(c1ccccc1)c1ccccc1)NCC(c1ccccc1)c1ccccc1 [Compound 10, 1,13-Bis-{3-[1-(2′,2′-diphenylethyl)thiourea]}-4,10-diazatridecane dihydrochloride]
- Selectivity index (SI) (HepG2 cells [2]): > 1000

Compound: S=C(NCCCNCCCCCNCCCNC(=S)NCCC(c1ccccc1)c1ccccc1)NCCC(c1ccccc1)c1ccccc1 [Compound 11, 1,13-Bis-{3-[1-(3′,3′-diphenylpropyl)thiourea]}-4,10-diazatridecane dihydrochloride]
- Gametocytocidal activity, late-stage gametocytes [1]: fully inhibitory

Compound: O=C(NCCCNCCCCCNCCCNC(=O)NCc1ccccc1)NCc1ccccc1 [Compound 13, 1,13-Bis-{3-[1-(benzyl)urea]}-4,10-diazatridecane dihydrochloride]
- β-hematin formation inhibition, concentration without activity (β-hematin formation; no activity even at 1 mM): > 1 mM

Compound: O=C(NCCCNCCCCCNCCCNC(=O)NCC(c1ccccc1)c1ccccc1)NCC(c1ccccc1)c1ccccc1 [Compound 15, 1,13-Bis-{3-[1-(2′,2′-diphenylethyl)urea]}-4,10-diazat-ridecane dihydrochloride]
- Time to complete cessation of parasite proliferation [3]: ≤ 24 h

Compound: O=C(NCCCNCCCCCNCCCNC(=O)NCCC(c1ccccc1)c1ccccc1)NCCC(c1ccccc1)c1ccccc1 [Compound 16, 1,13-Bis-{3-[1-(3′,3′-diphenylpropyl)urea]}-4,10-diazatridecane dihydrochloride]
- Time to complete cessation of parasite proliferation [3]: ≤ 24 h
- IC50 (β-hematin formation; read-out: β-hematin formation inhibition IC50, NP-40 mediated, n = 3): > 400 µM

Compound: S=C(NCCCNCCCCCCNCCCNC(=S)NCc1ccccc1)NCc1ccccc1 [Compound 28]
- Selectivity (SI) compared to HepG2 cells (previously reported analogues) (HepG2 cells [4]): > 1000

Compound: O=C(NCCCNCCCCCCCNCCCNC(=O)NC(c1ccccc1)c1ccccc1)NC(c1ccccc1)c1ccccc1 [Compound 29]
- Selectivity (SI) compared to HepG2 cells (previously reported analogues) (HepG2 cells [4]): > 1000

Compound: CCCNC(=O)NCCCNCCCCCCNCCCNC(=O)NCCC [Compound 53]
- P. falciparum IC50 (previously reported analogues) [5]: inactive

Compound: CCNC(=O)NCCCNCCCCCCNCCCNC(=O)NCC [Compound 54]
- P. falciparum IC50 (previously reported analogues) [5]: inactive
